The record followed here is ChEMBL document CHEMBL1926572, “Synthesis and evaluation of the substrate activity of C-6 substituted purine ribosides with E. coli purine nucleoside phosphorylase: palladium mediated cross-coupling of organozinc halides with 6-chloropurine nucleosides” (Eur J Med Chem, 2012).

For one series, the system named is Escherichia coli. As to the kind of experiment: Activity of Escherichia coli PNP assessed per mg of protein at 100 uM by UV spectrometric analysis. The procedure, abridged:
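Samples taken at several times; substrate and product resolved by C-18 HPLC (5–50% acetonitrile gradient, NH₄H₂PO₄ pH 4.5) with UV detection. Rate in nmoles/mg/h; mean of at least 2 measurements.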

A further series has as its system CCRF-CEM. As to the kind of experiment: Cytotoxicity against human CCRF-CEM cells after 72 hrs by coulter counting. Type of series: functional, cell-based.
Series [1] concerns NCI-H23. As to the kind of experiment: Cytotoxicity against human NCI-H23 cells assessed as cell viability after 72 hrs by sulforhodamine B assay. Type of series: functional, cell-based. The note with it: NCI-H23, 72 h. The procedure, abridged: (§1)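 Cells plated and kept at 37 °C with a range of compound concentrations for 72 h of continuous exposure; viability by sulforhodamine B staining, absorbance at 570 nm; concentration inhibiting growth by 50% determined from a single experiment.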
A general note: Sulforhodamine B stains cellular protein and so reports cell mass.

Another series concerns DLD-1. As to the kind of experiment: Cytotoxicity against human DLD1 cells assessed as cell viability after 72 hrs by sulforhodamine B assay. Type of series: functional, cell-based. The settings on record: DLD-1, 72 h. In a few lines:
as §1

In the next series the test system is SNB-7. As to the kind of experiment: Cytotoxicity against human SNB7 cells assessed as cell viability after 72 hrs by sulforhodamine B assay. Type of series: functional, cell-based. The note with it: SNB-7, 72 h. The procedure, abridged: as §1
For another series, the system named is CAKI-1. Briefly: Cytotoxicity against human Caki1 cells assessed as cell viability after 72 hrs by sulforhodamine B assay. Type of series: functional, cell-based. The settings on record: CAKI-1, 72 h. The procedure, abridged:
as §1

The subject of a further series is PC-3. As to the kind of experiment: Cytotoxicity against human PC3 cells assessed as cell viability after 72 hrs by sulforhodamine B assay. Type of series: functional, cell-based. The settings on record: PC-3, 72 h. The procedure, abridged:
as §1

Another series relates to ZR-75-1. Briefly: Cytotoxicity against human ZR-75-1 cells assessed as cell viability after 72 hrs by sulforhodamine B assay. Type of series: functional, cell-based. The note with it: ZR-75-1, 72 h. In a few lines:
as §1

The next series concerns LOX IMVI. As to the kind of experiment: Cytotoxicity against human LOXIMVI cells assessed as cell viability after 72 hrs by sulforhodamine B assay. Type of series: functional, cell-based. In a few lines: as §1
Series [2] has as its system NCI-H23. Briefly: Antitumor activity against human NCI-H23 cells xenografted in nude mouse assessed as tumor growth inhibition at maximum tolerated dose, ip qd for 9 consecutive days. Type of series: functional, organism-based. The procedure, abridged: (§2)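 NCI-H23 tumors grown on the flanks of nude mice; once tumors were about 200 mg, animals received 33, 50 or 75 mg/kg ip daily for 9 consecutive days; tumor growth and body weight followed.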
In general terms: In xenograft studies the graft and the host belong to different species.

The subject of series [3] is Mus musculus. As to the kind of experiment: Toxicity in nude mouse xenografted with human NCI-H23 cells assessed as decrease in body weight at 75 mg/kg, ip qd for 9 consecutive days. Type of series: organism-based. Further details: dose 75 mg/kg, route intraperitoneal; scale not given: the % may be the effect or the level left. The note with it: in vivo. In a few lines: as §2

In series [4] the test system is NCI-H23. Briefly: Antitumor activity against human NCI-H23 cells xenografted in nude mouse assessed as tumor growth inhibition at 33 to 75 mg/kg, ip qd for 9 consecutive days. Type of series: functional, organism-based. The procedure, abridged:
as §2

For series [5], the system named is Mus musculus. As to the kind of experiment: Toxicity in nude mouse xenografted with human NCI-H23 cells assessed as mortality at 75 mg/kg, ip qd for 9 consecutive days. Type of series: organism-based. Further details: dose 75 mg/kg, route intraperitoneal. The note with it: in vivo. In a few lines: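 NCI-H23 tumours grown subcutaneously on the flanks of nude mice. Dosing began once tumours reached about 200 mg: 33, 50 or 75 mg/kg given ip once daily for 9 consecutive days. Tumour growth, deaths and body-weight loss were recorded.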

The source made the active and inactive calls. The rule behind the calls is not given here.

In the series with Escherichia coli, `OC[C@H]1O[C@@H](n2cnc3c(C4CCCC4)ncnc32)[C@H](O)[C@@H]1O` yielded an Activity of 42000 nmol/h. This compound also returned an IC50 in the series on CCRF-CEM of 16 µM.

Turning to `OC[C@H]1O[C@@H](n2cnc3c(-c4ccccc4)ncnc32)[C@H](O)[C@@H]1O`, the half-maximal inhibitory concentration (IC50) in the series with NCI-H23 [1] came to 1200 nM; in the series on DLD-1, 6 µM; with CCRF-CEM, 0.62 µM; in the series on SNB-7, 31 µM; with CAKI-1, 31 µM; in the series on PC-3, 1200 nM. Further, the IC50 was 1200 nM in the series on ZR-75-1 and 6.2 µM with LOX IMVI. Further, the Activity with Escherichia coli came to 21000 nmol/h.

In the series with Escherichia coli, `Cc1ncnc2c1ncn2[C@@H]1O[C@H](CO)[C@@H](O)[C@H]1O` registered an Activity of 84000 nmol/h. The IC50 in the series on CCRF-CEM worked out at 0.02 µM.

The compound `OC[C@H]1O[C@@H](n2cnc3c(C4CCC4)ncnc32)[C@H](O)[C@@H]1O` had an Activity with Escherichia coli of 63000 nmol/h. The midpoint of inhibition in the series with CCRF-CEM, the IC50, lay at 7 µM.

Regarding `Nc1nc(F)nc2c1ncn2[C@@H]1O[C@H](CO)[C@@H](O)[C@@H]1O`, in the series on Escherichia coli, the Activity was determined as 1300 nmol/h.

As for `Cc1ncnc2c1ncn2[C@H]1C[C@H](O)[C@@H](CO)O1`, the Activity in the series with Escherichia coli is 461000 nmol/h.

The compound `CCCc1ncnc2c1ncn2[C@@H]1O[C@H](CO)[C@@H](O)[C@H]1O` displayed an Activity in the series on Escherichia coli of 72000 nmol/h. In the series with CCRF-CEM, this compound displayed an IC50 of 6.8 µM.

Take `OC[C@H]1O[C@@H](n2cnc3c(-c4cccs4)ncnc32)[C@H](O)[C@@H]1O`: the IC50 amounted to 600 nM in the series on NCI-H23 [1]; 0.9 µM in the series with DLD-1; 0.09 µM in the series with CCRF-CEM; 10 µM in the series with SNB-7; 30 µM in the series with CAKI-1; 900 nM with PC-3. For the same compound, the IC50 in the series on ZR-75-1 came to 300 nM; in the series with LOX IMVI it was 0.3 µM. For the same compound, the Activity turned out to be 9900 nmol/h in the series on Escherichia coli and 14% with Mus musculus [3]. The “growth inhibition (GI)” value in the series with NCI-H23 [2] and in the series on NCI-H23 [4] was “inactive” throughout.

In turn, `CCCCc1ncnc2c1ncn2[C@@H]1O[C@H](CO)[C@@H](O)[C@H]1O` displayed an Activity in the series with Escherichia coli of 86000 nmol/h. The compound also registered a half-inhibitory concentration (IC50) in the series with CCRF-CEM of 49 µM.

In the series on Escherichia coli, `CCc1ncnc2c1ncn2[C@@H]1O[C@H](CO)[C@@H](O)[C@H]1O` registered an Activity of 69000 nmol/h. In addition, in the series on CCRF-CEM, the IC50 was 0.72 µM.

On to `CC(C)Cc1ncnc2c1ncn2[C@@H]1O[C@H](CO)[C@@H](O)[C@H]1O`, for which the Activity in the series with Escherichia coli was found to be 79000 nmol/h. In the series on CCRF-CEM, this compound yielded a 50% inhibitory concentration (IC50) of over 130 µM.

With `Nc1ncnc2c1ncn2[C@@H]1O[C@H](CO)[C@@H](O)[C@H]1O`, in the series with Escherichia coli, the Activity is 398000 nmol/h.

Turning to `OC[C@H]1O[C@@H](n2cnc3c(C4CC4)ncnc32)[C@H](O)[C@@H]1O`, the IC50 in the series with NCI-H23 [1] was 1000 nM; with DLD-1 it was 170 µM; in the series with CCRF-CEM, 1 µM; in the series with SNB-7 it was 33 µM; with CAKI-1 it was over 200 µM; with PC-3 it was 67000 nM. The figures for the IC50 in the series with ZR-75-1 and in the series on LOX IMVI were 23000 nM and over 200 µM, respectively. For the same compound, the Activity with Escherichia coli is 51000 nmol/h; in the series on Mus musculus [5], “Toxic”. The “growth inhibition (GI)” value with NCI-H23 [2] and with NCI-H23 [4] was “inactive” in each case.

Take `Cc1ncnc2c1ncn2[C@@H]1O[C@H](CO)[C@@H](O)[C@@H]1O`: the Activity in the series on Escherichia coli was found to be 14 nmol/h. The compound also registered an IC50 in the series on CCRF-CEM of over 130 µM.

In general, IC50 refers to the point on the concentration scale where inhibition reaches its midpoint.
